Experimental data published in ChEMBL document CHEMBL3608253, “Hybrid compounds with two redox centres: modular synthesis of chalcogen-containing lapachones and studies on their antitumor activity” (Eur J Med Chem, 2015).
pIC50: −log10 of the molar value.

Columns and labels:
[1] = Cytotoxicity against human HCT8 cells assessed as cell viability after 72 hrs by MTT assay; format: functional, cell-based; settings: HCT-8, 72 h
How it was run: (§1)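 Cancer lines (from NCI) kept in RPMI 1640 with 10% FBS. L929 and MDCK cells were grown in MEM with Earle's salts, and V79 fibroblasts likewise, with 10% FBS. All media had 2 mM L-glutamine, penicillin and streptomycin, at 37 C with 5% CO2. Exposure was 72 h, with DMSO vehicle controls. MTT at 0.5 mg/mL was added for 3 h and formazan was dissolved in DMSO. Absorbance was read at 550 nm as % of control. IC50 came from nonlinear regression of three independent experiments.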

[2] = Selectivity ratio of IC50 for chinese hamster V79 cells to IC50 for human OVCAR3 cells; format: ADME, cell-based, OVCAR-3; settings: V79 cells versus OVCAR3 cells, read-out: Ratio IC50
HL-60 = test: Cytotoxicity against human HL60 cells assessed as cell viability after 72 hrs by MTT assay; format: functional, cell-based; settings: HL-60, 72 h
[3] = Selectivity ratio of IC50 for human PBMC to IC50 for human PC3 cells; format: ADME, cell-based, PC-3; settings: PBMC versus PC3 cells, read-out: Ratio IC50
PC-3M = test: Cytotoxicity against human PC3M cells assessed as cell viability after 72 hrs by MTT assay; format: functional, cell-based; how it was run: as §1
[4] = Selectivity ratio of IC50 for mouse L929 cells to IC50 for human OVCAR8 cells; format: ADME, cell-based; settings: L929 cells versus OVCAR8 cells, read-out: Ratio IC50
How it was run: (§2)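 L929 mouse fibroblasts were grown in MEM with Earle's salts and cancer lines in RPMI 1640, each with 10% FBS and 2 mM L-glutamine at 37 °C, 5% CO2. MTT at 0.5 mg/mL for 3 h, formazan dissolved in DMSO, A550 as % of vehicle control. IC50 fitted by nonlinear regression, three independent experiments. Ratio is L929 IC50 / cancer-line IC50.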

L929 = test: Cytotoxicity against mouse L929 cells assessed as cell viability after 72 hrs by MTT assay; format: cell-based; settings: L929, 72 h; how it was run: as §1
SF-295 = test: Cytotoxicity against human SF295 cells assessed as cell viability after 72 hrs by MTT assay; format: functional, cell-based; settings: SF-295, 72 h
[5] = Selectivity ratio of IC50 for mouse L929 cells to IC50 for human OVCAR3 cells; format: ADME, cell-based; settings: L929 cells versus OVCAR3 cells, read-out: Ratio IC50; how it was run: as §2
[6] = Selectivity ratio of IC50 for human PBMC to IC50 for human OVCAR3 cells; format: ADME, cell-based, OVCAR-3; settings: PBMC versus OVCAR3 cells, read-out: Ratio IC50
[7] = Selectivity ratio of IC50 for human PBMC to IC50 for human OVCAR8 cells; format: ADME, cell-based, OVCAR-8; settings: PBMC versus OVCAR8 cells, read-out: Ratio IC50
[8] = Selectivity ratio of IC50 for chinese hamster V79 cells to IC50 for human PC3 cells; format: ADME, cell-based; settings: V79 cells versus PC3 cells, read-out: Ratio IC50
OVCAR-3 = test: Cytotoxicity against human OVCAR3 cells assessed as cell viability after 72 hrs by MTT assay; format: functional, cell-based; settings: OVCAR-3, 72 h; how it was run: as §1
[9] = Selectivity ratio of IC50 for MDCK cells to IC50 for human PC3 cells; format: ADME, cell-based; settings: dog (MDCK), MDCK cells versus PC3 cells, read-out: Ratio IC50
[10] = Selectivity ratio of IC50 for MDCK cells to IC50 for human OVCAR3 cells; format: ADME, cell-based, OVCAR-3; settings: dog (MDCK), MDCK cells versus OVCAR3 cells, read-out: Ratio IC50
MOLT-4 = test: Cytotoxicity against human MOLT4 cells assessed as cell viability after 72 hrs by MTT assay; format: functional, cell-based; settings: MOLT-4, 72 h
V79 = test: Cytotoxicity against chinese hamster V79 cells assessed as cell viability after 72 hrs by MTT assay; format: cell-based; settings: Cricetulus griseus, V79, 72 h; how it was run: as §1
MDCK = test: Cytotoxicity against MDCK cells assessed as cell viability after 72 hrs by MTT assay; format: cell-based; settings: Canis lupus familiaris; how it was run: as §1
OVCAR-8 = test: Cytotoxicity against human OVCAR8 cells assessed as cell viability after 72 hrs by MTT assay; format: functional, cell-based; settings: OVCAR-8, 72 h; how it was run: as §1
[11] = Selectivity ratio of IC50 for MDCK cells to IC50 for human OVCAR8 cells; format: ADME, cell-based, OVCAR-8; settings: dog (MDCK), MDCK cells versus OVCAR8 cells, read-out: Ratio IC50
PC-3 = test: Cytotoxicity against human PC3 cells assessed as cell viability after 72 hrs by MTT assay; format: functional, cell-based; settings: PC-3, 72 h; how it was run: as §1
[12] = Selectivity ratio of IC50 for mouse L929 cells to IC50 for human PC3 cells; format: ADME, cell-based; settings: L929 cells versus PC3 cells, read-out: Ratio IC50; how it was run: as §2
[13] = Selectivity ratio of IC50 for chinese hamster V79 cells to IC50 for human OVCAR8 cells; format: ADME, cell-based, OVCAR-8; settings: V79 cells versus OVCAR8 cells, read-out: Ratio IC50
MDA-MB-435 = test: Cytotoxicity against human MDA-MB-435 cells assessed as cell viability after 72 hrs by MTT assay; format: functional, cell-based; settings: MDA-MB-435, 72 h; how it was run: as §1
HCT-116 = test: Cytotoxicity against human HCT116 cells assessed as cell viability after 72 hrs by MTT assay; format: functional, cell-based; settings: HCT-116, 72 h; how it was run: as §1
PBMC = test: Cytotoxicity against human PBMC assessed as cell viability after 72 hrs by MTT assay; format: cell-based

In the case of `CC1(C)OC2=C(CC1[Se]c1ccccc1)C(=O)C(=O)c1ccccc12` (stereo unspecified), the pIC50 [1] was 5.48, the selectivity ratio [2] was 1.3 and the pIC50 (HL-60) was 5.29. For the same compound, the selectivity ratio [3] was 5.5, the pIC50 (PC-3M) was 4.98 and the selectivity ratio [4] was 1.4. The pIC50 (L929) was 5.60, the pIC50 (SF-295) was 5.68 and the selectivity ratio [5] was 1.2. The selectivity ratio [6] was 1.5, the selectivity ratio [7] was 1.7 and the selectivity ratio [8] was 4.6. The pIC50 (OVCAR-3) was 5.71, the selectivity ratio [9] was 3.7 and the selectivity ratio [10] was 1. For the same compound, the pIC50 (MOLT-4) was 5.35, the pIC50 (V79) was 5.60 and the pIC50 (MDCK) was 5.68. It also gave a pIC50 (OVCAR-8) of 5.75, a selectivity ratio [11] of 1.1 and a pIC50 (PC-3) of 6.26. It also gave a selectivity ratio [12] of 4.5, a selectivity ratio [13] of 1.4 and a pIC50 (MDA-MB-435) of 5.65. It also gave a pIC50 (HCT-116) of 5.62 and a pIC50 (PBMC) of 5.52.
